Sampled rows, rich in hits. Any-hit rate of the full collection: about 12%.
WT yeast gro inh: growth inhibition of WT yeast, mitochondrial fusion screen; mitochondrial fusion phenotypic screen, WT strain; inhibition, % at 10 µM; 2.1% of 190,000 active; in the data active = inhibition above about 58%; tested in S. cerevisiae
Diaph act CS: diaphorase activation or chemical reduction counter-screen; Diaphorase/resazurin coupled assay, resorufin fluorescence, 16 min; stronger effect = higher value; 1 = vehicle wells, 0 = NADH-free wells; activation factor at 20 µM; 0.005% of 190,000 active; AID 1229;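 active = diaphorase activity raised at least twofold by the compound at 20 µM; inactive = activation factor below 2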
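Material: Clostridium kluyveri diaphorase, purified enzyme; Quantity: enzyme 0.07 U/mL final; Medium: HEPES pH 7.4 buffer with MgCl2 and Tween 20; Dosing: single compound dose of 20 µM, 1% DMSO final; Schedule: 16 min reaction at room temperature; Measured by: red resorufin fluorescence at 544/590 nm excitation/emission.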
Diaph inh CS: diaphorase inhibition or chemical oxidation counter-screen; diaphorase resazurin-to-resorufin fluorescence, NADH, 16 min; bacterial (C. kluyveri) enzyme, not human; inhibition, % at 20 µM; 0.69% of 190,000 active; AID 1217;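 active = primary screen inhibition at 20 µM above a set limit, cut at about 50% in these data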
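Assay system – diaphorase enzyme from Clostridium kluyveri · Amount – diaphorase 0.14 U/mL (working solution) · Times – reaction incubation of 16 min at room temperature · Controls – No-NADH positive control and DMSO neutral control · Signal – resorufin fluorescence 544/590 nm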
ROMK mod: human ROMK K+ channel modulation, primary screen; 2% of 130,000 active; B-score at 10 µM; Tet-inducible ROMK, thallium flux fluorescence; actives lie on both sides;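 active = signal ratio slope over the read window, or its plate-corrected B-score, at least 3 SD from the plate mean, either direction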;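 note: B-score of the F/F0 ratio slope over 7 to 12 s after thallium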
Target sequence (P48048 whole entry, looked up): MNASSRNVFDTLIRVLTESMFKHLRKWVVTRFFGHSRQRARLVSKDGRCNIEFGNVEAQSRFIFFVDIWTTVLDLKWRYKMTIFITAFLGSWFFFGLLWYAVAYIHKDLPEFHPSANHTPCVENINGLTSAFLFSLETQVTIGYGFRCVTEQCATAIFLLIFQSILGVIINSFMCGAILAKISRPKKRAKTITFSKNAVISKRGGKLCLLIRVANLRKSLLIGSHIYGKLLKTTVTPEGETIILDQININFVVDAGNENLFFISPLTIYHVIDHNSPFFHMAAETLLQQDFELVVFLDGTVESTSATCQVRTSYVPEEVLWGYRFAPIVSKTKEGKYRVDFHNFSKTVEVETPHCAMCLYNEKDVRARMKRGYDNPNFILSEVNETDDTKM
Cl transport mod: modulators of human KCC2 chloride dependent transport; Q9H2X9; 2.2% of 190,000 active; B-score of Tl+ flux slope (higher = more flux/activation; lower = inhibition) at 10 µM; KCC2 cells, thallium flux FluoZin-2 fluorescence; AID 1456;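 active = thallium flux slope and its plate-corrected score both differing from the plate sample mean at a set confidence after two filtering rounds, in either direction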;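 note: slope of fluorescence scaled to starting intensity during 10 to 20 s after thallium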
Lmaj promast: reduces viability of Leishmania major promastigotes. inhibition, % at 10 µM. 9% of 200,000 active. AID 1063. resazurin fluorescence viability; in the data active = inhibition above about 50%;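 note: promastigotes grown with compound for 44 hours at 28 °C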
KCC2 secondary: confirmation of human KCC2 transport modulators. AID 1713. shares compounds with Cl transport mod. normalised thallium flux (F/F0 slope) at 10 µM. 15% of 3,700 active. HEK293-KCC2, thallium flux, FluoZin2 fluorescence; stronger effect = higher value;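 active = thallium flux slope above the same plate's solvent-only control mean plus 3 SD; inconclusive = the two replicate wells disagree; inactive = no significant difference from solvent-only control wells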
KCC2 bumet counter: thallium flux despite bumetanide block in KCC2 cells, secondary assay 3 | shares compounds with Cl transport mod | HEK293-KCC2 + bumetanide/ouabain, thallium flux FluoZin2; stronger effect = higher value | normalized thallium flux at 10 µM | 49% of 3,700 active | AID 1714;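 active = thallium entry rate above the same plate's blocked-transporter control wells by more than 3 SD; inconclusive = the two repeat wells disagree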;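 note: raw slope of fluorescence over initial fluorescence between 10 and 20 s after thallium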
KCC2 sec2: confirmation of human KCC2 transport modulators; AID 1715; shares compounds with Cl transport mod; normalized thallium flux at 10 µM; HEK293-KCC2, thallium flux FluoZin2 fluorescence; actives lie on both sides; F/F0 rise rate, 10–20 s post-thallium; 23% of 3,700 active;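 active = thallium flux slope more than 3 SD above or below the plate's solvent-only control mean, mostly below; inconclusive = the two repeat wells disagreed; inactive = no significant shift from solvent-only controls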
HEK293 Tl flux: counter-screen for KCC2 modulators: effect in parental HEK293 cells; shares compounds with Cl transport mod; thallium flux FluoZin2, ouabain; baseline-ratio fluorescence slope, 10–20 s after thallium; thallium flux rate (normalised fluorescence) at 10 µM; 46% of 3,700 active;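 active = thallium flux rate significantly above the same plate's solvent-only control wells, beyond their mean plus 3 SD; inconclusive = the two replicate wells gave conflicting results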
KCC2 retest ouab: modulates human KCC2 on retest with ouabain | shares compounds with Cl transport mod | AID 1717 | raw Tl+ flux slope (below DMSO = inhibition, above = activation) at 10 µM | 48% of 3,700 active | HEK293-KCC2, thallium flux FluoZin2 fluorescence; bidirectional: low = inhibitor, high = activator;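 active = thallium flux slope beyond 3 SD from same-plate DMSO control mean in most replicates, usually higher, sometimes lower; inconclusive = repeat tests gave conflicting results; inactive = no significant difference from controls in most replicates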;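 note: slope of initial-normalized fluorescence between seconds 10 and 20 after thallium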
HEK counter2: acts in parental HEK cells, second KCC2 counter-screen; shares compounds with Cl transport mod; HEK293 parental, thallium flux FluoZin-2 fluorescence slope; thallium flux slope at 10 µM; 33% of 3,700 active;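 active = thallium flux slope above the same plate's solvent-control mean plus 3 SD in both duplicate wells; inconclusive = duplicate wells that disagreed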;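 note: run without ouabain in cells lacking the KCC2 cotransporter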
A number is an active result; . = inactive; ? = inconclusive; / = no result given.

SMILES	WT yeast gro inh	Diaph act CS	Diaph inh CS	ROMK mod	Cl transport mod	Lmaj promast	KCC2 secondary	KCC2 bumet counter	KCC2 sec2	HEK293 Tl flux	KCC2 retest ouab	HEK counter2
CSCc1ccc(C(=O)Nc2cccc(C)c2C)cc1	.	.	.	/	.	.	/	/	/	/	/	/
O=C(CNC(=O)/C(=C/c1ccccc1)NC(=O)c1ccc(Br)cc1)OCc1ccccc1	.	.	.	/	-6.9	.	.	.	0.022	.	0.011	.
CSCCC(NC(=O)c1ccc([N+](=O)[O-])cc1Cl)C(=O)OCC(=O)NCCCc1ccccc1 (stereo not given)	.	.	.	.	-4.3	.	.	?	0.026	.	?	.
CSc1nsc(N/N=C/c2ccc3c(c2)OCO3)c1C#N	.	.	.	.	8.2	.	.	.	.	.	.	.
O=C(CN1CCOCC1)N/N=C/c1cc2ccccc2nc1Cl	.	.	.	/	.	.	/	/	/	/	/	/
O=C(Cc1ccccc1)NC(Nc1ccccc1)C(Cl)(Cl)Cl (stereo not given)	.	.	.	.	.	.	/	/	/	/	/	/
COC1=C/C(=C/c2c(N)n3nc(-c4ccc(C)cc4)sc3nc2=O)C=CC1=O	.	.	.	.	9.8	74	.	0.063	?	0.083	?	0.024
CCCCC(c1nnnn1CC1CCCO1)N1CCN(c2ccccc2)CC1 (stereo not given)	.	.	.	.	.	.	/	/	/	/	/	/
CCCn1c(=S)[nH]c2ccccc2c1=O	.	.	.	.	79	.	?	0.12	0.091	0.085	0.1	0.088
Brc1cccc(C2CC(c3ccccc3)n3nnnc3N2)c1 (stereo not given)	.	.	.	.	/	.	/	/	/	/	/	/
CCC1CCCCN1C(=O)CCc1nnc(C2CCCCC2)o1 (stereo not given)	.	.	.	.	.	.	/	/	/	/	/	/
O=c1c2ccccc2[nH]c(=S)n1Cc1cccs1	.	.	.	.	26	.	?	0.048	.	0.017	0.041	0.012
O=C(NCCO)/C(=C/c1ccc(Br)cc1)NC(=O)c1cccs1	.	.	.	/	/	.	.	.	.	.	.	.
O=C(c1cc(COc2ccc(F)cc2Cl)on1)N1CCC(c2ccncc2)CC1	.	.	68	.	-6.3	.	.	.	.	.	0.014	.
COc1ccc(N(CCC#N)S(=O)(=O)c2cccc3nsnc23)cc1	.	.	.	.	.	.	/	/	/	/	/	/
Cn1c(N)c(C(=O)COC(=O)CC2CC3CCC2C3)c(=O)n(C)c1=O (stereo not given)	.	.	.	.	.	.	/	/	/	/	/	/
Cc1oc(-c2ccccc2)nc1CS(=O)CC(=O)N1CCc2ccccc2C1 (stereo not given)	.	.	.	/	/	.	.	?	0.024	.	?	.
O=C(NCC1CCCO1)C1CC1(c1ccccc1)c1ccccc1 (stereo not given)	.	.	.	/	.	.	/	/	/	/	/	/
Cc1nc(=S)c2c([nH]1)-c1ccccc1CC21CCCCC1	/	/	/	/	77	/	0.02	0.1	.	0.04	0.068	0.011
Cc1[nH]c(C)c2c(=O)[nH]ncc12	/	/	/	/	.	/	/	/	/	/	/	/
CN(C(=O)CSc1nc2ccccc2n1CCc1ccccc1)C1CCS(=O)(=O)C1 (stereo not given)	.	.	.	/	9.5	.	.	0.015	.	0.011	?	0.014
S=c1[nH]nc(CNc2cccc(Cl)c2)o1	.	.	.	.	-5.2	.	.	?	0.025	.	0.014	.

Screening results: PubChem BioAssay, several laboratories
